# Tests used:
# Plasmodium falciparum = assay: Antiplasmodial activity against chloroquine-resistant Plasmodium falciparum W2 assessed as growth inhibition after 48 hrs by flow cytometer; type: functional, organism-based; details: W2, 48 h
# In short: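 Ring-stage W2 cultures in microwells exposed 48 h to a range of compound concentrations, added from DMSO stocks. Parasites then fixed in 1% formaldehyde/PBS pH 7.4 (48 h, RT) and stained with YOYO-1 (1 nM) in 0.1% Triton X-100/PBS. Parasitemia counted by flow cytometry (forward scatter vs fluorescence). IC50 fitted from % parasitemia vs untreated controls (R2 >0.95).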
# [1] = Selectivity index, ratio of IC50 for human HeLa cells to IC50 for chloroquine-resistant Plasmodium falciparum W2; type: toxicity; details: read-out: Selectivity Index
# In short: (§1)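 Selectivity index is cell-line IC50 (A549 for line 2, HeLa for line 3) divided by W2 IC50. Cells grown in DMEM with 10% FBS, seeded at 1 × 10^4 per well and allowed to adhere 24 h at 37 °C. They were then exposed to graded concentrations for 24 h. MTT (4 mg/mL) was added for 4 h and formazan dissolved in DMSO. IC50 from log(inhibitor)-response fits, three independent experiments.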
# A549 = assay: Cytotoxicity against human A549 cells assessed as reduction in cell viability preincubated for 24 hrs measured after 4 hrs by MTT assay; type: functional, cell-based
# In short: (§2)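 Cells were grown in DMEM with 10% fetal bovine serum, seeded at 1 × 10^4 cells per well and left 24 h at 37 °C to adhere. A range of compound concentrations was added for 24 h. Medium was then removed, MTT solution (4 mg mL−1) added for 4 h, and formazan dissolved in DMSO. Survival was expressed against untreated wells, and IC50 was fitted by log(inhibitor)–response nonlinear regression from three independent experiments.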
# [2] = Selectivity index, ratio of IC50 for human A549 cells to IC50 for chloroquine-resistant Plasmodium falciparum W2; type: toxicity; details: read-out: Selectivity Index; in short: as §1
# HeLa = assay: Cytotoxicity against human HeLa cells assessed as reduction in cell viability preincubated for 24 hrs measured after 4 hrs by MTT assay; type: functional, cell-based; in short: as §2
SMILES,IC50 (Plasmodium falciparum),selectivity ratio [1],IC50 (A549),selectivity ratio [2],IC50 (HeLa)
COc1cccc(C(c2ccc(C)cc2)N2CCN(c3ncnc4sc5c(c34)CCCC5)CC2)c1O (stereo not drawn),3.96 µM,,,,
Oc1ccccc1C(c1ccc(Cl)c(Cl)c1)N1CCN(c2ncnc3sc4c(c23)CCCC4)CC1 (stereo not drawn),0.752 µM,13.7,11.5 µM,15.3,10.3 µM
Oc1ccccc1C(c1ccc(F)c(Cl)c1)N1CCN(c2ncnc3sc4c(c23)CCCC4)CC1 (stereo not drawn),1.06 µM,6.03,8.5 µM,8.01,6.4 µM
Oc1ccccc1C(c1ccc(OC(F)(F)F)cc1)N1CCN(c2ncnc3sc4c(c23)CCCC4)CC1 (stereo not drawn),1.18 µM,7.7,7.2 µM,6.09,9.1 µM
Oc1ccccc1C(c1ccc(F)c(F)c1)N1CCN(c2ncnc3sc4c(c23)CCCC4)CC1 (stereo not drawn),1.04 µM,12.3,8.7 µM,8.43,12.7 µM
COc1cccc(C(c2ccc(F)cc2)N2CCN(c3ncnc4sc5c(c34)CCCC5)CC2)c1O (stereo not drawn),2.26 µM,,,,
COc1cccc(C(c2ccc(F)c(F)c2)N2CCN(c3ncnc4sc5c(c34)CCCC5)CC2)c1O (stereo not drawn),1.13 µM,,,,
Cc1ccc(C(c2ccccc2O)N2CCN(c3ncnc4sc5c(c34)CCCC5)CC2)cc1 (stereo not drawn),1.34 µM,,,,
COc1ccc(C(c2ccccc2O)N2CCN(c3ncnc4sc5c(c34)CCCC5)CC2)cc1 (stereo not drawn),2.42 µM,,,,
COc1cccc(C(c2ccc(OC(F)(F)F)cc2)N2CCN(c3ncnc4sc5c(c34)CCCC5)CC2)c1O (stereo not drawn),1.22 µM,,,,
COc1cccc(C(c2ccc(F)c(Cl)c2)N2CCN(c3ncnc4sc5c(c34)CCCC5)CC2)c1O (stereo not drawn),1.17 µM,,,,
COc1cccc(C(c2ccc(C(F)(F)F)cc2)N2CCN(c3ncnc4sc5c(c34)CCCC5)CC2)c1O (stereo not drawn),0.749 µM,9.59,7.3 µM,9.86,7.1 µM
COc1cccc(C(c2ccc(Cl)c(Cl)c2)N2CCN(c3ncnc4sc5c(c34)CCCC5)CC2)c1O (stereo not drawn),1.34 µM,,,,
Oc1ccccc1C(c1ccc(F)cc1)N1CCN(c2ncnc3sc4c(c23)CCCC4)CC1 (stereo not drawn),1.62 µM,,,,
COc1ccc(C(c2cccc(OC)c2O)N2CCN(c3ncnc4sc5c(c34)CCCC5)CC2)cc1 (stereo not drawn),6.41 µM,,,,
Oc1ccccc1C(c1ccc(C(F)(F)F)cc1)N1CCN(c2ncnc3sc4c(c23)CCCC4)CC1 (stereo not drawn),1.37 µM,,,,
COc1cccc2c1C(=O)c1c(O)c3c(c(O)c1C2=O)C[C@@](O)(C(=O)CO)C[C@@H]3O[C@H]1C[C@H](N)[C@H](O)[C@H](C)O1 [DOXORUBICIN],,,5.5 µM,,5.7 µM

# Source: ChEMBL document CHEMBL4732035, “Design, synthesis, crystal structure and anti-plasmodial evaluation of tetrahydrobenzo[4,5]thieno[2,3-d]pyrimidine derivatives” (RSC Med Chem, 2021)
